Measurements as given in PMC6682096 (ACS Omega, 2019).
“Also recorded” adds a separate entry of the source.

Legend:
[1] = test system: insulin-resistant HepG2 cells; assay: 2-NBDG glucose uptake assay; assay type: cell-based, human; details: for relative glucose uptake percentage: insulin-stimulated 2-NBDG uptake
Procedure, shortened: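 Insulin-resistant HepG2 cells (grown in 10% FBS MEM; resistance induced by a previously reported method) treated with test compound at 12.5, 25 and 50 μM and stimulated with 10–6 M insulin. Uptake of the fluorescent glucose analogue 2-NBDG read fluorimetrically on a plate reader. Rosiglitazone (10 μM) served as reference. Triplicate experiments, mean ± standard deviation.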

[2] = test system: IRS-1/PI3K/Akt signaling pathway in insulin-resistant HepG2 cells; assay: Western blot of IRS-1/PI3K/Akt signaling pathway; assay type: cell-based, human
HepG2 cells = assay: Cytotoxicity, cell viability by MTT assay; assay type: cell-based, human; details: up to 100 μM
Procedure, shortened: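 HepG2 cells were subcultured in MEM with 10% FBS, refreshing the medium every 48 h until confluent. They were then seeded in 96-well plates, and viability after test-compound exposure was assessed by MTT assay.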

hMAO-A = target: T1, hMAO-A (Homo sapiens, UniProt P21397); assay: Enzyme kinetics of hMAO-A inhibition; assay type: biochemical; details: Lineweaver–Burk plot
T1 sequence (P21397 1-527): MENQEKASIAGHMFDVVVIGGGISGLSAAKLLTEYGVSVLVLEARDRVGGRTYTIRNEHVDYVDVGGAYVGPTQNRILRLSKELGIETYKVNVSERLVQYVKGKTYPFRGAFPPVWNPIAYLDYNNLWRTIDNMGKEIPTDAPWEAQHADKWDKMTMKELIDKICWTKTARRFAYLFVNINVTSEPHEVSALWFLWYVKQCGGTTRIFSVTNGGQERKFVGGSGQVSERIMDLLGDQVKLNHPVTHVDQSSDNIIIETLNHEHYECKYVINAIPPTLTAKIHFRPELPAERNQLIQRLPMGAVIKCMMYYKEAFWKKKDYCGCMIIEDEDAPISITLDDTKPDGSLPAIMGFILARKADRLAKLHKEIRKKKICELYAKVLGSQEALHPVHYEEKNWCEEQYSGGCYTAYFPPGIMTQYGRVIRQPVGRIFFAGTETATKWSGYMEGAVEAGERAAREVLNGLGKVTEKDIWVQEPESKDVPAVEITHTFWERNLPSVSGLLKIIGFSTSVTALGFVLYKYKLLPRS
Procedure, shortened: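 hMAO-A activity measured by chemiluminescent MAO-Glo assay, with MAO substrate at three concentrations, with or without test compound. Lineweaver–Burk plots (with Dixon plots) gave Km, Vmax and inhibition mode. Ki, Kic and Kiu came from secondary plots.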

[3] = test system: PEPCK and G6Pase expression in insulin-resistant HepG2 cells; assay: Western blot of PEPCK and G6Pase expression levels; assay type: cell-based, human
[4] = test system: PTP1B expression in insulin-resistant HepG2 cells; assay: Western blot of PTP1B expression level; assay type: cell-based, human; details: 24 h treatment
PTP1B [5] = target: T2, PTP1B (Homo sapiens, UniProt P18031); assay: Enzyme kinetics of PTP1B inhibition; assay type: biochemical; details: for Ki: secondary plots
T2 sequence (P18031 1-435): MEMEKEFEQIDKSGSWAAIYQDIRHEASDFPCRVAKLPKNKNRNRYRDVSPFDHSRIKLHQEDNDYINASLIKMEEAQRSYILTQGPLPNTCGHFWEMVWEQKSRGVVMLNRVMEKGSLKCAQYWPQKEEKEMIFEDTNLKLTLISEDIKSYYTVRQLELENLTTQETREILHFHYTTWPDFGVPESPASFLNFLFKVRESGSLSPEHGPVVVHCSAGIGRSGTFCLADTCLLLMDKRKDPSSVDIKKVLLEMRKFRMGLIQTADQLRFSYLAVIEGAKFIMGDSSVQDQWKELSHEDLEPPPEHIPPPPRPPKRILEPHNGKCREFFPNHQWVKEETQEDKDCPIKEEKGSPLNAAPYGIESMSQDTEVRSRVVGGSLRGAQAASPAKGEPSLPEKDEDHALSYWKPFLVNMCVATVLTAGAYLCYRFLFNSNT
Procedure, shortened: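 Human recombinant PTP1B (0.5 unit) in pH 6.0 buffer (50 mM citrate, 0.1 M NaCl, 1 mM EDTA, 1 mM DTT) was preincubated with or without test compound for 10 min at 37 °C. pNPP substrate was then added at three concentrations and incubated for 20 min at 37 °C. NaOH stopped the reaction, and p-nitrophenol was read at 405 nm. Km and Vmax came from Lineweaver–Burk plots, with Dixon plots also used. Ki, Kic and Kiu came from secondary plots.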

PTP1B [6] = target: T2, PTP1B; assay: PTP1B inhibition assay using pNPP; assay type: biochemical
[7] = target: T3, human monoamine oxidase A (hMAO-A) (Homo sapiens, UniProt P21397); assay: hMAO-A inhibition chemiluminescent assay; assay type: biochemical
T3 sequence (P21397 1-527): T1 sequence (P21397 1-527)

| SMILES | insulin-stimulated glucose uptake ([1]; 10 μM, 2-NBDG) [%] | expression of total IRS-1 and p-IRS-1 (Tyr 895) [2] | relative abundances of p-PI3K and p-Akt [2] | cytotoxicity (cell viability) (HepG2 cells) | relative glucose uptake percentage ([1]; 12.5 μM) [%] | relative glucose uptake percentage ([1]; 25 μM) [%] | relative glucose uptake percentage ([1]; 50 μM) [%] | hMAO-A inhibition type (hMAO-A) | expressions of PEPCK and G6Pase [3] | PTP1B expression [4] | PTP1B inhibition type (PTP1B [5]; Lineweaver–Burk plot) | Ki (PTP1B [5]; PTP1B inhibition Ki value (Kic), binding constant of the inhibitor with the free enzyme) [µM] | Ki (PTP1B [5]; PTP1B inhibition Ki value (Kiu), binding constant of the inhibitor with the enzyme–substrate complex) [µM] | IC50 (PTP1B [6]) [µM] | IC50 [7] [µM] |
| --- | --- | --- | --- | --- | --- | --- | --- | --- | --- | --- | --- | --- | --- | --- | --- |
| CN(CCOc1ccc(CC2SC(=O)NC2=O)cc1)c1ccccn1 (stereo not drawn) [Rosiglitazone, reference compound] | 118.52 | – | – | – | – | – | – | – | – | – | – | – | – | – | – |
| COc1cc(O)c2c(O)c3c(=O)cc(C)oc3cc2c1 [rubrofusarin] | – | dose-dependently increased the expression of total IRS-1 and p-IRS-1 (Tyr 895) | in a dose-dependent manner increased the relative abundances of p-PI3K and p-Akt | showed toxicity at 100 μM; also recorded: nontoxic up to a 50 μM concentration | 68.54 | 81.27 | 98.47 | mixed-competitive | downregulate the expressions of PEPCK and G6Pase | inhibited PTP1B expression in a dose-dependent manner; also recorded: at 50 μM concentration significantly reduced the expression | mixed-competitive | 6.99 | 18.3 | 17 ± 0.49 | 5.9 ± 0.99 |
